Activity calls are given as the source filed them.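 The calls were made as follows, unless noted: active = inhibition at or above 50% relative to wild type and mutant plate controls; inactive = inhibition below 50%.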

Assay [1] in a line: inhibitors of TNFa-induced NFkB p65 translocation, primary screen, imaging, HUVEC, MLSMR starter and 10KST1 sets (AID 438;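 active = inhibition above 20% together with a positive visual image hit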;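 also: compound added about 3h40 before a 20 min TNFalpha stimulation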;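 as to inhibition: signal is the nuclear over cytoplasmic p65 intensity ratio per well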). The note with it: HUVEC TNFa-induced p65 nuclear translocation; cell count: measured here: nuclei count (cytotoxicity indicator), at 2.08 µM; inhibition: at 2 µM, stronger effect = higher value, 0% TNFa-plus-vehicle, 100% no-TNFa wells.
Assay [2] in a line: inhibitors of E-selectin induction by TNFa, primary screen, imaging, HUVEC, immunofluorescence, MLSMR starter and 10KST1 sets (AID 487;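 active = visually confirmed hit in the image check and inhibition above 20%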;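 as to inhibition: signal is fraction of cell area covered by stained E-selectin grains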;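 as to nuclei count: 100% = median nuclei count of all wells on the same plate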). The settings on record: HUVEC TNFalpha-induced E-selectin immunofluorescence imaging, at 2 µM; inhibition: stronger effect = higher value; nuclei count: measured here: cell number, toxicity.
Assay [3] is described as follows: DUSP6 inhibitors restoring Erk phosphorylation by chemical complementation, primary imaging in DUSP6-transfected HeLa (AID 609;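 active = compounds giving at least 50% inhibition in the cell-based MKP-3 phosphatase rescue imaging test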;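 as to inhibition: phospho-Erk level distribution per well compared with pooled transfected vehicle control wells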). The note with it: HeLa MKP-3 transfected, phospho-Erk imaging KS statistic, at 10 µM, cells stimulated with TPA for 15 min.
In assay [4] the target is Dual specificity protein phosphatase 6 (Homo sapiens) (UniProt Q16828). The assay is described as above. The note with it: HeLa MKP-3 transfected, phospho-Erk imaging KS statistic; at 10 µM; stronger effect = higher value; cells stimulated with TPA for 15 min.
The target in assay [5] is Voltage-gated potassium channel subunit beta-2 (Rattus norvegicus) (UniProt P62483). The experiment in a line: KvBeta enzyme negative modulators, primary screen, biochemical, NADPH fluorescence (AID 622;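 active = fluorescence slope higher than the sample average by over 3 SD, cut at about -0.22 in these data, passing the limit was not always enough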;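 also: slope of raw intensity against log time taken from 70 to 1610 s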). The note with it: recombinant KvBeta, 4-cyanobenzaldehyde reduction, at 10 µM, stronger effect = higher value.
For assay [6] the target is unchanged. Briefly: KvBeta positive modulators, primary screen, biochemical, NADPH fluorescence (AID 623;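 active = NADPH fluorescence slope more negative than the mean of all samples by about 3 SD, 99.7% confidence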;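 also: fluorescence intensity change per second fitted from 20 to 320 s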). The settings on record: Recombinant KvBeta, NADPH fluorescence decrease slope, 10 min; at 10 µM; stronger effect = lower value.
Assay [7] addresses Alpha-2C adrenergic receptor (Homo sapiens) (UniProt P18825). The experiment in a line: modulators of alpha2C/GIRK thallium flux, primary screen, cell-based, HEK293 alpha2C/GIRK1/2 (AID 624;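 active = fluorescence slope after compound addition differing from the mean of all screened samples at 99.7% confidence, in either direction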;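 also: slope of fluorescence ratio to pre-addition baseline per second over 15 to 24 s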). The note with it: thallium flux BTC fluorescence, at 10 µM, actives lie on both sides.
Assay [8] can be described thus: inhibitors of larval lipid processing in zebrafish, primary screen, whole organism, PED6 fluorescence, gall bladder and intestine (AID 686;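 active = a full or partial loss of lipid-probe fluorescence in the fish gall bladder, intestine or both, judged by eye; inactive = no fluorescence loss, or compound toxic to the fish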;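 also: larvae 5 to 7 days old with five fish per well; signal comes from phospholipase A2 cleavage of quenched PED6 carried via bile; overnight exposure to compound and PED6 before scoring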). The note with it: Zebrafish larvae PED6 lipid processing, fluorescence scoring; screened at 20 µM (by protocol). The procedure, abridged:
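Test system – live zebrafish larvae aged 5-7 days, whole organism · Buffer or medium – E3 fish medium · Reagent – quenched phospholipase substrate PED6, 100 nM final, ingested by larvae · Doses – 20 µM single dose · Incubation – overnight compound and PED6 incubation · Technique – visual fluorescence microscopy scoring of gall bladder, gut · Read-out basis – visual per-well fluorescence inhibition score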

A short description of assay [9]: inhibitors of Chlamydomonas gravitaxis, primary screen, whole organism, Chlamydomonas reinhardtii, WT vs cilia-less mutant, absorbance, 96-well (AID 463189).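 Also: 0% = wild type cc124 cells in DMSO and 100% = ciliumless bld1 mutant cells.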 The note with it: OD600 absorbance, 2 days, at 10 µM, stronger effect = higher value.
Setting [10] is: measured here: cell density z-score.
The mark [11] stands for this setting: measured here: nuclear c-Myc green intensity z-score.
Where [12] appears, read: measured here: nuclear pErk red intensity z-score, stronger effect = higher value.

Voltage-gated potassium channel subunit beta-2 (Rattus norvegicus), sequence (P62483 whole entry, looked up): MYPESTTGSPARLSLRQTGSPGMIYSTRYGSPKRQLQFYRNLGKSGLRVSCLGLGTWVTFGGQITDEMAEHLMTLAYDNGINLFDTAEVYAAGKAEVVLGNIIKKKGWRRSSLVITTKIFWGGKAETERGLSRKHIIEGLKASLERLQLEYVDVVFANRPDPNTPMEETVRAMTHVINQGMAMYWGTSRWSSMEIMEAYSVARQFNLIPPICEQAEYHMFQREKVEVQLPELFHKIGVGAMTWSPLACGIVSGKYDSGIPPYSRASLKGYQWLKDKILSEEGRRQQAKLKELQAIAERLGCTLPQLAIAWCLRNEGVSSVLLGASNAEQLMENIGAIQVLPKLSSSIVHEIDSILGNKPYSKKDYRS
Alpha-2C adrenergic receptor (Homo sapiens), sequence (P18825 whole entry, looked up): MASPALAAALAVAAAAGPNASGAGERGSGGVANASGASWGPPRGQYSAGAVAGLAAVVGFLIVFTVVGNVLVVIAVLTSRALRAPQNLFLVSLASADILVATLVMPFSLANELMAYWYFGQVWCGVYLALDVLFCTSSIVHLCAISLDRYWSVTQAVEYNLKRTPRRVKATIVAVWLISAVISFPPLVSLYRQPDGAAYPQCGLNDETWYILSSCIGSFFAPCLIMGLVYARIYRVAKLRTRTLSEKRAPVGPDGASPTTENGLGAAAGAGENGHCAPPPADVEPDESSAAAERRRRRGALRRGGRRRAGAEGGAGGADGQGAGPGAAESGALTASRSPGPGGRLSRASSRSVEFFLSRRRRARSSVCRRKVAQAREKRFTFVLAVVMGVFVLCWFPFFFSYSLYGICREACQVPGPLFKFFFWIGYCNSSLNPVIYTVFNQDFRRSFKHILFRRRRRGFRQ
Dual specificity protein phosphatase 6 (Homo sapiens), sequence (Q16828 whole entry, looked up): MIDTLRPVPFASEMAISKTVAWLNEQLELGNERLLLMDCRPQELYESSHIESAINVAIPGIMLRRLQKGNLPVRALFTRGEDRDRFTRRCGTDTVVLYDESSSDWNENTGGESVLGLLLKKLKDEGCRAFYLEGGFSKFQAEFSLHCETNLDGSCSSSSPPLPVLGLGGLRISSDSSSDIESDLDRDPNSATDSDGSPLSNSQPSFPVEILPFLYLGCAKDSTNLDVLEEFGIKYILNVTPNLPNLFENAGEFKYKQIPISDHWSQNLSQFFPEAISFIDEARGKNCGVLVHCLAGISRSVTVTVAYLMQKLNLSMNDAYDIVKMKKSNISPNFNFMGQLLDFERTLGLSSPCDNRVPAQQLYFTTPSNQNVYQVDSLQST

Turning to `NS(=O)(=O)c1ccc(-c2ccc(C=NC3CCS(=O)(=O)C3)o2)cc1` (stereo not drawn), the cell count in [1] was found to be 576. Moreover, the inhibition in [1] is 0.1% (inactive); in assay [2] it was -53.9% (inactive); in [4], -4.7% (inactive); in assay [9] it was -10.3% (inactive). In assay [2], this compound came in with a nuclei count of 94%. Further, the z-score in assay [3] (setting [10]) is -1.97; in assay [3] (setting [11]), 0.0247; in assay [3] (setting [12]), 1.53. Moreover, the fluorescence slope in assay [5] is -0.59 (inactive). In assay [6], the NADPH fluorescence slope was -5.6e-05 (inactive). The slope in assay [7] was 0.00467 (inactive). The result in [8] was inactive.
Turning to `O=C(Nc1ccc2c(c1)OCCO2)c1ccc(Br)o1`, the cell count in [1] worked out at 587. Besides, the inhibition was 3.2% (inactive) in assay [1], 6.1% (inactive) in [2], -1.75% (inactive) in assay [4] and 12.8% (inactive) in [9]. This compound registered a nuclei count in assay [2] of 143%. Besides, the z-score in assay [3] (setting [10]) is 0.114; in assay [3] (setting [11]), -1.76; in [3] (setting [12]), -1.37. In addition, the fluorescence slope in assay [5] is -0.295 (inactive). In assay [6], the NADPH fluorescence slope was -8.8e-06 (inactive). Moreover, the slope in assay [7] was 0.00481 (inactive). Further, the compound was called inactive in assay [8].
For the compound `N#C/C(=C\N1CCN(Cc2ccc3c(c2)OCO3)CC1)c1nc2ccccc2s1`, the cell count in [1] worked out at 359. The inhibition in assay [1] was -3.7% (inactive); in assay [2], -122% (inactive); in [4] it was -14% (inactive); in assay [9], 100% (active). For the same compound, in assay [2], the nuclei count is 170%. The z-score in [3] (setting [10]) was -0.883; in [3] (setting [11]), 0.284; in [3] (setting [12]), 0.578. Also, in [5], the fluorescence slope was -0.428 (inactive). In assay [6], the NADPH fluorescence slope is -0.000152 (inactive). Besides, the slope in assay [7] was 0.00144 (inactive).
For the compound `C=C1C2(C(=O)Nc3nccs3)CCC(C2)C1(C)C` (stereo not drawn), in assay [1], the cell count stood at 357. In addition, the inhibition in [1] was -0.5% (inactive); in assay [2], -34.7% (inactive); in [4] it was -3.5% (inactive); in assay [9], 0.99% (inactive). Besides, the nuclei count in [2] was 138%. The z-score in [3] (setting [10]) is -1.77; in assay [3] (setting [11]), 1.86; in assay [3] (setting [12]) it was 0.223. Besides, in assay [5], the fluorescence slope is -0.4 (inactive). Also, the NADPH fluorescence slope in assay [6] is -0.000131 (inactive). In addition, in assay [7], the slope is 0.00676 (inactive).
For the compound `Cc1cc(C(F)(F)F)nn1CC(=O)NCC1CCCO1` (stereo not drawn), the cell count in assay [1] stood at 516. Moreover, the inhibition in [1] was -3.1% (inactive); in [2], -24% (inactive); in assay [4], -3.98% (inactive); in assay [9], 12.4% (inactive). This compound had a nuclei count in assay [2] of 137%. For the same compound, the values for the z-score in assay [3] (setting [10]), in [3] (setting [11]) and in [3] (setting [12]) were -0.885, 0.653 and 1.12, respectively. The fluorescence slope in assay [5] is -0.484 (inactive). In [6], the NADPH fluorescence slope was -0.000135 (inactive). Moreover, the slope in [7] was 0.00552 (inactive). Further, the compound was classed as inactive in assay [8].
For the compound `Cc1cccc(C)c1N1C(=O)C2ON(c3ccccc3)C(c3ccncc3)C2C1=O` (stereo not drawn), the cell count in assay [1] was 382. Besides, the inhibition in assay [1] was -1.4% (inactive); in assay [2], -151% (inactive); in assay [4] it was -1.75% (inactive); in assay [9], -6.35% (inactive). This compound also came in with a nuclei count in assay [2] of 141%. Also, the z-score in assay [3] (setting [10]) is 1.05; in [3] (setting [11]), 0.0518; in assay [3] (setting [12]) it was -0.286. In addition, the fluorescence slope in [5] was -0.442 (inactive). In addition, the NADPH fluorescence slope in assay [6] is -0.000159 (inactive). Also, in assay [7], the slope is 0.00363 (inactive).
With `CCCOc1cccc(C2C(C(=O)c3ccc(C)o3)=C(O)C(=O)N2CCCN(C)C)c1` (stereo not drawn), the cell count in assay [1] turned out to be 432. Besides, the inhibition is 3.5% (inactive) in assay [1], 48.5% (inactive) in [2], -11.9% (inactive) in assay [4] and -2.38% (inactive) in assay [9]. In assay [2], this compound came in with a nuclei count of 77.5%. For the same compound, the results for the z-score in assay [3] (setting [10]), in [3] (setting [11]) and in [3] (setting [12]) were -0.596, -1.82 and 0.0129, respectively. Also, in assay [5], the fluorescence slope is -0.45 (inactive). Moreover, in [6], the NADPH fluorescence slope is -9.1e-06 (inactive). The slope in assay [7] was 0.00522 (inactive). Also, in assay [8], the call was inactive.

The term inhibition denotes the drop in the measured response relative to a control, in per cent.

Source of the values: PubChem BioAssay.
